Measurements reported in ChEMBL document CHEMBL4689842, “EUbOPEN Chemogenomics Library wave 1” (2021).
Where “and” joins values, the source holds several entries; their conditions need not be identical. Equal entries are not always repeated.

Test system: Fibroblast
Test: Multiplex assay against human fibroblast
Format: toxicity, cell-based
Procedure, shortened: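 Cells stained live at seeding with Hoechst33342, BioTracker Green Microtubule Cytoskeleton Dye, MitoTracker Red and Annexin V Alexa Fluor 680 were imaged on a CQ1 microscope at 37°C and 5% CO2 after compound addition. Their classification by CellPathfinder machine-learning gating ran from Hoechst high-intensity objects versus normal cells, to healthy, pyknosed or fragmented nuclei among normal cells, to mitotic or apoptotic among pyknosed cells. Tubulin, mitochondrial-mass and membrane-permeability phenotypes are per cents of healthy-nucleus cells.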

[1] = 12 h, 10 µM, compound concentration 10 uM, replicate 1
[2] = 12 h, 10 µM, compound concentration 10 uM, replicate 2
[3] = 24 h, 10 µM, compound concentration 10 uM, replicate 1
[4] = 24 h, 10 µM, compound concentration 10 uM, replicate 2
[5] = 12 h, 1 µM, compound concentration 1 uM, replicate 1
[6] = 12 h, 1 µM, compound concentration 1 uM, replicate 2
[7] = 24 h, 1 µM, compound concentration 1 uM, replicate 1
[8] = 24 h, 1 µM, compound concentration 1 uM, replicate 2
[9] = 48 h, 1 µM, compound concentration 1 uM, replicate 1
[10] = 48 h, 1 µM, compound concentration 1 uM, replicate 2
[11] = 48 h, 10 µM, compound concentration 10 uM, replicate 1
[12] = 48 h, 10 µM, compound concentration 10 uM, replicate 2

CN(c1ccccc1CNc1nc(Nc2ccc3c(c2)CC(=O)N3)ncc1C(F)(F)F)S(C)(=O)=O
Population Apoptotic (%) [1]: 77% and 66% | Population Fragmented Nuclei (%) [1]: 25% and 30% | Population Healthy Nuclei (%) [1]: 60% and 55% | Population Hoechst High Intensity Objects (%) [1]: 16% and 14% | Population Mitotic Cells (%) [1]: 22% and 33% | Population Normal (%) [1]: 83% and 85% | Population Pyknosed Nuclei (%) [1]: 13% and 14% | Total Cell Count [1]: 189 and 148 | Population Fragmented Nuclei (%) [2]: 56% and 49% | Population Healthy Nuclei (%) [2]: 38% and 25% | Population Hoechst High Intensity Objects (%) [2]: 39% and 31% | Population Mitochondria Different-Phenotype (%) [2]: 5% and 14% | Population Mitotic Cells (%) [2]: 100% and 64% | Population Normal (%) [2]: 60% and 68% | Total Cell Count [2]: 83 and 80 | Population Apoptotic (%) [3]: 70% and 91% | Population Fragmented Nuclei (%) [3]: 26% and 36% | Population Healthy Nuclei (%) [3]: 55% and 54% | Population Hoechst High Intensity Objects (%) [3]: 14% and 18% | Population Membrane Permeable-Phenotype (%) [3]: 11% | Population Normal (%) [3]: 85% and 81% | Population Pyknosed Nuclei (%) [3]: 18% and 9% | Total Cell Count [3]: 176 and 163 | Population Fragmented Nuclei (%) [4]: 43% and 49% | Population Healthy Nuclei (%) [4]: 47% and 28% | Population Hoechst High Intensity Objects (%) [4]: 36% and 30% | Population Membrane Permeable-Phenotype (%) [4]: 18% and 20% | Population Mitochondria Different-Phenotype (%) [4]: 13% and 26% | Population Normal (%) [4]: 63% and 69% | Population Pyknosed Nuclei (%) [4]: 8% and 22% | Total Cell Count [4]: 73 and 76

COc1ccccc1CN[C@H]1C2CCN(CC2)[C@H]1C(c1ccccc1)c1ccccc1 [CP-96345]
Population Apoptotic (%) [5]: 64% | Population Fragmented Nuclei (%) [5]: 25% | Population Healthy Nuclei (%) [5]: 43% | Population Hoechst High Intensity Objects (%) [5]: 13% | Population Membrane Permeable-Phenotype (%) [5]: 27% | Population Mitochondria Different-Phenotype (%) [5]: 9% | Population Mitotic Cells (%) [5]: 35% | Population Normal (%) [5]: 86% | Population Pyknosed Nuclei (%) [5]: 30% | Population Tubulin-Different-Phenotype (%) [5]: 52% | Total Cell Count [5]: 146 | Population Apoptotic (%) [6]: 66% | Population Fragmented Nuclei (%) [6]: 4% | Population Healthy Nuclei (%) [6]: 92% | Population Hoechst High Intensity Objects (%) [6]: 0% | Population Membrane Permeable-Phenotype (%) [6]: 4% | Population Mitochondria Different-Phenotype (%) [6]: 7% | Population Mitotic Cells (%) [6]: 33% | Population Normal (%) [6]: 100% | Population Pyknosed Nuclei (%) [6]: 3% | Population Tubulin-Different-Phenotype (%) [6]: 8% | Total Cell Count [6]: 90 | Population Apoptotic (%) [1]: 67% | Population Fragmented Nuclei (%) [1]: 29% | Population Healthy Nuclei (%) [1]: 45% | Population Hoechst High Intensity Objects (%) [1]: 13% | Population Membrane Permeable-Phenotype (%) [1]: 6% | Population Mitochondria Different-Phenotype (%) [1]: 44% | Population Mitotic Cells (%) [1]: 32% | Population Normal (%) [1]: 86% | Population Pyknosed Nuclei (%) [1]: 25% | Population Tubulin-Different-Phenotype (%) [1]: 84% | Total Cell Count [1]: 129 | Population Apoptotic (%) [2]: 50% | Population Fragmented Nuclei (%) [2]: 2% | Population Healthy Nuclei (%) [2]: 86% | Population Hoechst High Intensity Objects (%) [2]: 3% | Population Membrane Permeable-Phenotype (%) [2]: 1% | Population Mitochondria Different-Phenotype (%) [2]: 45% | Population Mitotic Cells (%) [2]: 50% | Population Normal (%) [2]: 96% | Population Pyknosed Nuclei (%) [2]: 10% | Population Tubulin-Different-Phenotype (%) [2]: 26% | Total Cell Count [2]: 77 | Population Apoptotic (%) [7]: 63% | Population Fragmented Nuclei (%) [7]: 26% | Population Healthy Nuclei (%) [7]: 49% | Population Hoechst High Intensity Objects (%) [7]: 15% | Population Membrane Permeable-Phenotype (%) [7]: 23% | Population Mitochondria Different-Phenotype (%) [7]: 8% | Population Mitotic Cells (%) [7]: 36% | Population Normal (%) [7]: 84% | Population Pyknosed Nuclei (%) [7]: 24% | Population Tubulin-Different-Phenotype (%) [7]: 41% | Total Cell Count [7]: 161 | Population Apoptotic (%) [8]: 54% | Population Fragmented Nuclei (%) [8]: 4% | Population Healthy Nuclei (%) [8]: 85% | Population Hoechst High Intensity Objects (%) [8]: 2% | Population Membrane Permeable-Phenotype (%) [8]: 1% | Population Mitochondria Different-Phenotype (%) [8]: 4% | Population Mitotic Cells (%) [8]: 45% | Population Normal (%) [8]: 97% | Population Pyknosed Nuclei (%) [8]: 9% | Population Tubulin-Different-Phenotype (%) [8]: 17% | Total Cell Count [8]: 114 | Population Apoptotic (%) [3]: 55% | Population Fragmented Nuclei (%) [3]: 41% | Population Healthy Nuclei (%) [3]: 43% | Population Hoechst High Intensity Objects (%) [3]: 22% | Population Membrane Permeable-Phenotype (%) [3]: 3% | Population Mitochondria Different-Phenotype (%) [3]: 41% | Population Mitotic Cells (%) [3]: 44% | Population Normal (%) [3]: 77% | Population Pyknosed Nuclei (%) [3]: 14% | Population Tubulin-Different-Phenotype (%) [3]: 86% | Total Cell Count [3]: 156 | Population Apoptotic (%) [4]: 40% | Population Fragmented Nuclei (%) [4]: 2% | Population Healthy Nuclei (%) [4]: 81% | Population Hoechst High Intensity Objects (%) [4]: 1% | Population Membrane Permeable-Phenotype (%) [4]: 2% | Population Mitochondria Different-Phenotype (%) [4]: 31% | Population Mitotic Cells (%) [4]: 60% | Population Normal (%) [4]: 98% | Population Pyknosed Nuclei (%) [4]: 16% | Population Tubulin-Different-Phenotype (%) [4]: 14% | Total Cell Count [4]: 92 | Population Apoptotic (%) [9]: 42% | Population Fragmented Nuclei (%) [9]: 30% | Population Healthy Nuclei (%) [9]: 60% | Population Hoechst High Intensity Objects (%) [9]: 14% | Population Membrane Permeable-Phenotype (%) [9]: 20% | Population Mitochondria Different-Phenotype (%) [9]: 3% | Population Mitotic Cells (%) [9]: 57% | Population Normal (%) [9]: 85% | Population Pyknosed Nuclei (%) [9]: 9% | Population Tubulin-Different-Phenotype (%) [9]: 29% | Total Cell Count [9]: 169 | Population Apoptotic (%) [10]: 50% | Population Fragmented Nuclei (%) [10]: 36% | Population Healthy Nuclei (%) [10]: 61% | Population Hoechst High Intensity Objects (%) [10]: 12% | Population Membrane Permeable-Phenotype (%) [10]: 25% | Population Mitochondria Different-Phenotype (%) [10]: 4% | Population Mitotic Cells (%) [10]: 50% | Population Normal (%) [10]: 87% | Population Pyknosed Nuclei (%) [10]: 2% | Population Tubulin-Different-Phenotype (%) [10]: 36% | Total Cell Count [10]: 82 | Population Apoptotic (%) [11]: 83% | Population Fragmented Nuclei (%) [11]: 36% | Population Healthy Nuclei (%) [11]: 58% | Population Hoechst High Intensity Objects (%) [11]: 25% | Population Membrane Permeable-Phenotype (%) [11]: 2% | Population Mitochondria Different-Phenotype (%) [11]: 36% | Population Mitotic Cells (%) [11]: 16% | Population Normal (%) [11]: 75% | Population Tubulin-Different-Phenotype (%) [11]: 61% | Total Cell Count [11]: 172 | Population Apoptotic (%) [12]: 25% | Population Fragmented Nuclei (%) [12]: 30% | Population Healthy Nuclei (%) [12]: 66% | Population Hoechst High Intensity Objects (%) [12]: 11% | Population Membrane Permeable-Phenotype (%) [12]: 24% | Population Mitochondria Different-Phenotype (%) [12]: 7% | Population Mitotic Cells (%) [12]: 75% | Population Normal (%) [12]: 88% | Population Pyknosed Nuclei (%) [12]: 4% | Population Tubulin-Different-Phenotype (%) [12]: 60% | Total Cell Count [12]: 113
